ChEMBL document CHEMBL6177989, “Development of Diaryl Hydrazones for Alleviation of Mitochondrial Oxidative Stress in Preeclampsia” (2025)
Active and inactive are the calls of the source. No cut-off for these calls is given here.

How the values were obtained:
[1] = Antioxidant activity assessed as trolox equivalent of DPPH radical scavenging activity […] measured every 15 mins for 60 mins by absorbance based assay; format: functional
Summary of the method: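 DPPH radical scavenging by absorbance at 25 °C, compounds at 200 μM antioxidant concentration. Percent scavenging from control vs sample absorbance; 60 min value divided by 60 min Trolox value to give Trolox equivalents. Mean ± SD, four independent repeats.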

[2] = Antioxidant activity assessed as trolox equivalent of ABTS radical scavenging activity at […] measured up to 12 mins by absorbance based analysis; format: functional
Summary of the method: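 ABTS radical generated 12–24 h before assay; compounds tested at 500 μM final antioxidant concentration; absorbance read on plate reader at 25 °C. Percent scavenging standardized to Trolox scavenging to give Trolox equivalents; mean ± SD of three independent repeats.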

[3] = Antioxidant activity assessed as trolox equivalent of ORAC radical scavenging activity […] measured every 2 mins for 60 mins by UV-Vis / fluorescence plate reader based analysis; format: functional
Summary of the method: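 ORAC: fluorescein with AAPH, fluorescence read 30 times; net AUC relative to AAPH control and no-AAPH maximum. Compounds at 80 μM; Trolox calibration (3.125–100 μM) of percent scavenging vs ln concentration gives Trolox equivalent concentration. 25 °C; mean ± SD, three independent repeats.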

HTR-8/SVneo = test: Antioxidant activity in H2O2 induced human HTR-8/SVneo cells assessed as reduction in sFLT-1 protein expression at 0.1 to 50 uM preincubated for 30 mins followed by H2O2 addition and measured after 20 hrs by ELISA method; format: functional, cell-based; details: dose 0.1-50 µM, time 20.5 hrs
Summary of the method: (§1)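 HTR-8/SVneo cells in RPMI with 5% FBS, 37 °C, 5% CO2, pretreated 30 min with 0.1–50 μM compound, then 100 μM H2O2 for 20 h with compound present throughout. Supernatant sFLT-1 measured by human VEGFR1 ELISA; MitoTEMPO as reference antioxidant; 5 repeat experiments.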

[4] = Antioxidant activity in H2O2 induced human HTR-8/SVneo cells assessed as reduction in mitochondrial derived ROS production at 50 uM preincubated for 30 mins followed by H2O2 addition and measured after 20 hrs by MitoSOX red staining based immunofluorescence analysis relative to control; format: functional; parameters: scale not given: the % may be the effect or the level left; details: time 20.5 hrs
Summary of the method: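 HTR8 cells pretreated 30 min with 50 μM compound, then 100 μM H2O2 for 20 h. Mitochondrial superoxide imaged with MitoSOX Red by fluorescence microscopy at 20×; OD per cell surface area over 3 high-power fields per sample, n = 4 per group; median [IQR], Mann–Whitney U test.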

[5] = Antioxidant activity in H2O2 induced human HTR-8/SVneo cells assessed as reduction in sFLT-1 protein expression at 0.1 to 50 uM preincubated for 30 mins followed by H2O2 addition and measured after 20 hrs by ELISA method relative to MitoTEMPO; format: functional; parameters: scale not given: the % may be the effect or the level left; details: dose 0.1-50 µM, time 20.5 hrs; summary of the method: as §1

Structure (SMILES)	Activity [1]	Activity [2]	Activity [3]	Activity (HTR-8/SVneo)	Activity [4]	Activity [5]
C(=N\Nc1ccccc1)/c1c[nH]c2ccccc12	Active	Active	Active	–	–	–
Cc1ccc(C)c(N/N=C/c2ccc3ccccc3c2)c1	Active	Active	Active	–	–	–
C/C(=N\Nc1cc(C)ccc1C)c1ccc([N+](=O)[O-])cc1	Weak_effect	Weak_effect	Active	–	–	–
COc1ccc(N/N=C/c2ccc(/C=N/Nc3ccc(OC)cc3)cc2)cc1	Active	Active	Active	–	–	–
CN(C)c1ccc(/C=N/Nc2cccc(C(F)(F)F)c2)cc1	Active	Active	Active	Active	50%	10%
C/C(=N\Nc1ccccc1)c1ccc(Cl)cc1	Active	Active	Active	–	–	–
Clc1ccc(N/N=C/c2ccc3ccccc3c2)cc1	Active	Active	–	–	–	–
O=[N+]([O-])c1ccc(/C=N/Nc2cccc(C(F)(F)F)c2)cc1	Active	Active	Active	Active	–	–
C/C(=N\Nc1ccccc1)c1ccc(C)cc1	Active	Active	Active	–	–	–
COc1ccc(N/N=C(\C)c2cc3ccc(OC)cc3oc2=O)cc1	Active	Active	Active	–	–	–
COc1ccc(/C=N/Nc2ccc(C(F)(F)F)cc2)c(O)c1	Active	Active	Active	Active	–	–
C/C(=N\Nc1cc(C)ccc1C)c1cccc([N+](=O)[O-])c1	Weak_effect	Weak_effect	Active	–	–	–
COc1ccc(N/N=C/c2ccc3ccccc3c2)cc1	Active	Active	Active	–	–	–
COc1ccc(N/N=C/c2ccc([N+](=O)[O-])cc2)cc1	–	–	Active	–	–	–
COc1ccc(/C=N/Nc2cccc(C(F)(F)F)c2)cc1OC	Active	Active	Active	Active	–	10%
CN(C)c1ccc(/C=N/Nc2ccccc2C(F)(F)F)cc1	Active	Active	Active	Active	–	–
COc1ccc(/C(C)=N/Nc2ccccc2)c(O)c1	Active	Active	Active	–	–	–
O=[N+]([O-])c1cccc(N/N=C/c2ccc3ccccc3c2)c1	Active	Active	Weak_effect	–	–	–
CN(C)c1ccc(/C=N/Nc2ccc(C(F)(F)F)cc2)cc1	Active	Active	Active	Active	–	–
COc1ccc(N/N=C(\C)c2ccc([N+](=O)[O-])cc2)cc1	Weak_effect	Weak_effect	Active	–	–	–
FC(F)(F)c1cccc(N/N=C/c2ccc(/C=N/Nc3cccc(C(F)(F)F)c3)cc2)c1	Active	Active	Active	Active	–	–
C(=N\Nc1ccccc1)/c1ccc2ccccc2c1	Active	Active	Active	–	–	–
Fc1c(F)c(F)c(/C=N/Nc2ccc(C(F)(F)F)cc2)c(F)c1F	Active	Active	Active	Active	–	–
FC(F)(F)c1ccccc1N/N=C/c1c2ccccc2cc2ccccc12	Active	Active	Weak_effect	–	–	–
